Experimental data as given in article PMC6805150 (Bioorganic & medicinal chemistry, 2014).
No end group written: not given here.

What was measured:
recombinant IKKα = molecular target: T1, recombinant IKKα (Homo sapiens, UniProt O15111); test: LANCE Ultra TR-FRET kinase assay, recombinant IKKα; format: biochemical; details: 20 μM AdAr; ATP near apparent Km; vs solvent control; ± SD, 3–4 experiments
T1 sequence (O15111 1-745): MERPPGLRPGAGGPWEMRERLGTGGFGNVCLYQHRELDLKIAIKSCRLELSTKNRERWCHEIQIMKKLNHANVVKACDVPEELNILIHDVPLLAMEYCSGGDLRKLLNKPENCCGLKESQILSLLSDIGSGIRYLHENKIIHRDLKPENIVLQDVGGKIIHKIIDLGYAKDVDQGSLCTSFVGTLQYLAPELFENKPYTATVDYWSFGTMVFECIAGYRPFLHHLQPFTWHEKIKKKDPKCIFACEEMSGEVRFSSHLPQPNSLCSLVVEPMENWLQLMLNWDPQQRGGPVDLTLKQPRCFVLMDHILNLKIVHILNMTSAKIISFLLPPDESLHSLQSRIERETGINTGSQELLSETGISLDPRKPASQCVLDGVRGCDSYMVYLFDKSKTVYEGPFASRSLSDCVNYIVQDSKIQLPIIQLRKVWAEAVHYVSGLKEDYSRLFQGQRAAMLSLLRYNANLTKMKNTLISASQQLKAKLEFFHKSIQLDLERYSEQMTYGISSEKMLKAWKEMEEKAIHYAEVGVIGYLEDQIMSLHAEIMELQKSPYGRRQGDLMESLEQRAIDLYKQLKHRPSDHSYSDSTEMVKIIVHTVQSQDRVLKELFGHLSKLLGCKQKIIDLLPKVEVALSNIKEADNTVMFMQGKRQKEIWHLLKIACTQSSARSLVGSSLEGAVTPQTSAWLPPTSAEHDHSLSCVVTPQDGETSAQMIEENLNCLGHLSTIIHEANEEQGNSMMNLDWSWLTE
Procedure, shortened: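 Reaction stopped with 20 mM EDTA plus 2 nM Eu-labelled phospho-specific antibody. TR-FRET (ex 340 nm; 615/665 nm) read 2 h later. Counts normalized; inhibition relative to solvent control; triplicates.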

recombinant IKKβ = molecular target: T2, recombinant IKKβ (Homo sapiens, UniProt O14920); test: LANCE Ultra TR-FRET kinase assay, recombinant IKKβ; format: biochemical
T2 sequence (O14920 1-756): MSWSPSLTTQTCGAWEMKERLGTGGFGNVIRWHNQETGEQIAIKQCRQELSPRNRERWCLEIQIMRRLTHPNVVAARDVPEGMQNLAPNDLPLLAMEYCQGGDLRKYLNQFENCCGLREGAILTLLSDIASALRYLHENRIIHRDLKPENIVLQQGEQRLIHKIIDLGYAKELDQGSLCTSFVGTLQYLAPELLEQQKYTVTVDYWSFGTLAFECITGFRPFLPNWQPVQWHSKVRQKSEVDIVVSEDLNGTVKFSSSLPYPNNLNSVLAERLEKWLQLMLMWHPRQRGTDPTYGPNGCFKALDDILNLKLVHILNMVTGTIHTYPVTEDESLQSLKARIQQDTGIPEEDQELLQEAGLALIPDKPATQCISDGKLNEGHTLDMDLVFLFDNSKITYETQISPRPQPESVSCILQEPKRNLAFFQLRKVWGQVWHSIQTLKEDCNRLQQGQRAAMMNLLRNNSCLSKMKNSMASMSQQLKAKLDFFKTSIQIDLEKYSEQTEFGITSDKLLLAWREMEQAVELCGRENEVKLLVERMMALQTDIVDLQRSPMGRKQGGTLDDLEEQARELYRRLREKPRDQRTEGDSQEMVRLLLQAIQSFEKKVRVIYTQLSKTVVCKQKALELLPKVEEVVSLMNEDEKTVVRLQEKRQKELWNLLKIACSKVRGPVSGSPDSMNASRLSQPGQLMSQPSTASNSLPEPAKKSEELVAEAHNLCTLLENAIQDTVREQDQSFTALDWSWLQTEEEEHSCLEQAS
Procedure, shortened: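 Purified recombinant IKKβ (1 nM) in Hepes pH 7.4 buffer with MgCl₂, EGTA, DTT and Tween-20; 50 nM ULight-IκBα peptide substrate; 1.25 μM ATP. Runs 1 h at room temperature, then stopped with 20 mM EDTA plus 2 nM Eu-labelled phospho-specific antibody for TR-FRET. Activity is % of solvent control, 3–4 experiments in triplicate.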

recombinant IKKε = molecular target: T3, recombinant IKKε (Homo sapiens, UniProt Q14164); test: LANCE Ultra TR-FRET kinase assay, recombinant IKKε; format: biochemical; details: 20 μM AdAr; ATP near apparent Km; vs solvent control; ± SD, 3–4 experiments
T3 sequence (Q14164 1-716): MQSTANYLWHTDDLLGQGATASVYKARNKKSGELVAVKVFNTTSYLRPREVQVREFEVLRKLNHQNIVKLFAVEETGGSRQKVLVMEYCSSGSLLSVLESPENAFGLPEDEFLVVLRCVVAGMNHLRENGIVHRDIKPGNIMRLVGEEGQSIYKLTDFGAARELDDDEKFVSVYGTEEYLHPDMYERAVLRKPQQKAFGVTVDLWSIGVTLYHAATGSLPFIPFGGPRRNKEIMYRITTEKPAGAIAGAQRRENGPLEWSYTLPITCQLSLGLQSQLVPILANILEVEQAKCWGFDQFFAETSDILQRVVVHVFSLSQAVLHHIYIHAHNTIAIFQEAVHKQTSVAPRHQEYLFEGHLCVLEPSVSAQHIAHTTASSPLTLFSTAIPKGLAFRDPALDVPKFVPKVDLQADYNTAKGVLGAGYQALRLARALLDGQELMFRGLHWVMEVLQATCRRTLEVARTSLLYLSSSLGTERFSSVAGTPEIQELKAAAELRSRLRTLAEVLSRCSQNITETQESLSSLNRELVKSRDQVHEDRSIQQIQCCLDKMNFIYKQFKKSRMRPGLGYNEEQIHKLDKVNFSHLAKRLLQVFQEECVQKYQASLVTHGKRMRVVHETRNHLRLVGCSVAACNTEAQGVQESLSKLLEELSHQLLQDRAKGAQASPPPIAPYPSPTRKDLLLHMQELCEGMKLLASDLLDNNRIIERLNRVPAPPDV
Procedure, shortened: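 Recombinant IKKε enzyme, 2 nM final, in Hepes pH 7.4 kinase buffer (10 mM MgCl₂, 1 mM EGTA, 2 mM DTT, 0.01% Tween-20). Substrate was 50 nM ULight-rpS6, with 5 μM ATP, run 2 h at room temperature. The reaction was quenched with 20 mM EDTA containing 2 nM Eu-anti-phospho antibody. After 2 h, TR-FRET was read at 615 and 665 nm (340 nm excitation). Percent inhibition was taken versus solvent control; triplicate points.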

RXRα = molecular target: T4, RXRα (Homo sapiens, UniProt P19793); test: Gal4-RXRα transactivation assay in HEK-293-luciferase reporter cells; format: cell-based
T4 sequence (P19793 1-462): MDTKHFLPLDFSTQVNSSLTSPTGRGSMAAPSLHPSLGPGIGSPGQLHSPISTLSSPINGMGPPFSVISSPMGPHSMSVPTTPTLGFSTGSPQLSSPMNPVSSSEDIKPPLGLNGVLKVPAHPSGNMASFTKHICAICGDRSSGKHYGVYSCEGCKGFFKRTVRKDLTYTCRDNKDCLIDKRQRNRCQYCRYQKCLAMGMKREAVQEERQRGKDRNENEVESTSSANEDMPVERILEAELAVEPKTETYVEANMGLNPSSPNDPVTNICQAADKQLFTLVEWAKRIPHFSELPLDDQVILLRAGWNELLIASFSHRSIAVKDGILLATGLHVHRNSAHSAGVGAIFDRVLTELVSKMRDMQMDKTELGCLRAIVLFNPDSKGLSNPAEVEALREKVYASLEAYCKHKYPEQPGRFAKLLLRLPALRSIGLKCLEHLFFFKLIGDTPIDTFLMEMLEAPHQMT

[1] = molecular target: T5, GST-RXRα LBD with D22 coactivator peptide (Homo sapiens, UniProt P19793); test: TR-FRET RXR LBD-coactivator peptide recruitment assay, D22 peptide; format: biochemical; details: in combination with a low concentration of CD3254 agonist (Figure S2)
T5 sequence (P19793 227-458 limits assumed): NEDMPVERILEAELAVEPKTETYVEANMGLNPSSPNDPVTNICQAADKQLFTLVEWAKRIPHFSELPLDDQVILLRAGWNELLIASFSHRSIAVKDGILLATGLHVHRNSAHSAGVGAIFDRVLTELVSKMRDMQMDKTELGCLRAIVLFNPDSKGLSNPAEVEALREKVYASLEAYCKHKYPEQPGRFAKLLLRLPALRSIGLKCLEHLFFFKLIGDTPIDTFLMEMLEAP
Procedure, shortened: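 5 nM GST-RXRα LBD incubated at room temperature with 150 nM fluorescein-D22 peptide in 25 mM Hepes pH 7.4, 100 mM NaCl, 0.025% BSA, 5% glycerol, 0.005% Tween-20, 2.5 mM DTT. Ligand or DMSO (≤1%) added; 2 nM Tb-anti-GST antibody for detection. After 4 h, TR-FRET read at 495 and 520 nm. The 520/495 ratio was expressed as Delta F% against controls lacking GST-RXRα.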

Jurkat T cells = test: CellTiter-GLO cell viability/proliferation assay; details: 4 μM, 24 h (Table 1)
GST-RXRα LBD = test: AlphaScreen or HTRF

## (E)-3-[2-(3-Acetamidopropoxy)-3-(adamant-1-yl)-4-hydroxybiphenyl-4-yl]acrylic Acid [2c]
Recombinant IKKα
  % Inhibition of IKK activity IKKα: 5.0 ± 4.9%
Recombinant IKKβ; 20 μM AdAr, ATP near apparent Km, vs solvent control, ± SD, 3–4 experiments
  % Inhibition of IKK activity IKKβ: 0%
Recombinant IKKε
  % Inhibition of IKK activity IKKε: 14.4 ± 4.1%

## COCCOCOc1ccc(-c2ncc(-c3ccc(C(=O)O)cc3)s2)cc1C12CC3CC(CC(C3)C1)C2 [8c, 4-[2-(3-Adamantan-1-yl-4-[(2-methoxyethoxy)methoxy]phenyl)thiazol-5-yl]benzoic Acid]
RXRα; 4 μM AdAr, CD3254 1 μM
  Gal4-RXRα transactivation, % of the maximum activity observed with control rexinoid CD3254: ~ 20%
RXRα; AdArs 4 μM, positive control CD3254 1 μM, vs solvent control cells
  RXR Profile Agonist (fold induction of RXRα activity): 3 fold induction

## Cc1cc(O)c(C23CC4CC(CC(C4)C2)C3)cc1-c1ccc(CC(=O)O)cc1Cl [6a]
[1]
  inhibition of RXRα LBD/D22 binding stimulated by CD3254: 25%

## Cc1cc(O)c(C23CC4CC(CC(C4)C2)C3)cc1-c1ccc2cc(C(=O)O)ccc2c1Cl [4a]
Recombinant IKKβ; ratio of IC50 values
  potency against IKKβ relative to MX781 3 (times more potent): about 2.5 times
RXRα; 100 nM CD3254 plus 4 μM AdAr
  inhibition in Gal4-RXRα transactivation assay, antagonist mode: 30%
[1]
  inhibition of RXRα LBD/D22 binding stimulated by CD3254: 25%
Jurkat T cells
  inhibition of Jurkat cell viability: > 85%

## O=C(O)c1ccc(-c2cnc(-c3ccc(O)c(C45CC6CC(CC(C6)C4)C5)c3)s2)cc1 [8a, 4-[2-(3-Adamantan-1-yl-4-hydroxyphenyl)thiazol-5-yl]benzoic Acid]
Jurkat T cells
  inhibition of Jurkat cell viability: > 85%

## CCCCCOc1cc2c(cc1-c1cc(/C=C/C(=O)O)ccc1O)C(C)(C)CCC2(C)C [34, UVI3003, reference compound]
[1]
  inhibition of RXRα LBD/D22 binding stimulated by CD3254: complete inhibition

## fluorescein-LPYEGSLLLKLLRAPVEEV [fluorescein labeled D22 coactivator peptide]
GST-RXRα LBD
  % inhibition of the CD3254-stimulated interaction (by 4a): 25%
  % inhibition of the CD3254-stimulated interaction (by 6a): 25%
  Delta F% (ligand: 4a): 29%
  Delta F% (ligand: 4b): 159%
  Delta F% (ligand: 5a): 487%
  Delta F% (ligand: 5b): 654%
  Delta F% (ligand: 5c): 113%
  Delta F% (ligand: 6b): 214%
  Delta F% (ligand: 7a): 156%
  Delta F% (ligand: 7c): 127%
  Delta F% (ligand: 8a): 94%
  Delta F% (ligand: 8b): 113%
  Delta F% (ligand: 8c): 133%
  Delta F% (ligand: 9c): 119%
  Delta F% (ligand: 10a): 102%
  Delta F% (ligand: 10c): 170%
  Delta F% (ligand: 9d): 87%
  Delta F% (ligand: CD3254 33): 416%
  Delta F% (no ligand): 100%

## CPSSHSSLTERHKILHRLLQEGSPSK (biotin on the added C-terminal lysine (-K-biotin)) [biotinylated SRC-1-676-700 peptide]
GST-RXRα LBD
  Delta F% (ligand: 4a): 53%
  Delta F% (ligand: 4b): 187%
  Delta F% (ligand: 5a): 373%
  Delta F% (ligand: 5b): 437%
  Delta F% (ligand: 5c): 152%
  Delta F% (ligand: 6a): 81%
  Delta F% (ligand: 6b): 422%
  Delta F% (ligand: 7a): 162%
  Delta F% (ligand: 8a): 183%
  Delta F% (ligand: 8b): 117%
  Delta F% (ligand: 8c): 159%
  Delta F% (ligand: 9a): 116%
  Delta F% (ligand: 9b): 106%
  Delta F% (ligand: 9c): 122%
  Delta F% (ligand: 10a): 111%
  Delta F% (ligand: 10c): 172%
  Delta F% (ligand: 7d): 133%
  Delta F% (ligand: 8d): 115%
  Delta F% (ligand: 9d): 106%
  Delta F% (ligand: CD3254 33): 561%
  Delta F% (no ligand): 148%
